Results of several laboratories.
Each line is one published result; the experiments were not run side by side.

NCc1ccc(-c2nn(Cc3ccccc3)c3ccccc23)o1 — Tmax (male CD-1 mouse; plasma; oral; 10 mg/kg): 30 min
COCC(=O)N1CCc2[nH]c3c(Cl)c(Cl)ccc3c2[C@@H]1C — Tmax (C57BL/6 mouse; blood; oral; 20 mg/kg): 25 min
Cc1ccc(N(c2ccc(NC(=O)CN(C)c3ccccc3N3CCCC3=O)cc2)C(C)C)cc1 — Tmax (male CD-1 mouse; plasma; oral; 20 mg/kg): 40.2 min
CCOC(=O)c1c(NC(=O)CNC(C)C)sc2c1CCCCC2 — Tmax (male mouse; plasma; intraperitoneal; 5 mg/kg; single dose): 11.6 min
CN(C)C(=O)c1cc2cnc(Nc3ccc(-c4ccc5c(=O)cc(N6CCOCC6)oc5c4)cc3)nc2n1C1CCCC1.Cl — Tmax (BALB/c mouse; plasma; intravenous; 2 mg/kg): 6 min
NCc1cc2c(cc1F)C(=O)N(C1CCC(=O)NC1=O)C2 (stereo not shown) — Tmax (male CD-1 mouse; plasma; oral; 10 mg/kg): 48 min
Cc1ccc(CCC(=O)Nc2nnc(S(N)(=O)=O)s2)cc1 — Tmax (male BALB/c mouse; plasma; oral; 20 mg/kg): 10 min
COc1cc(C2C3=C(COC3=O)N(CCO)c3cc4c(cc32)CCC4)cc(OC)c1OC (stereo not shown) — Tmax (female C57BL/6 mouse; plasma; intraperitoneal; 50 mg/kg): 60 min
NCc1ccc(-c2nn(Cc3ccncc3)c3ccccc23)o1 — Tmax (male CD-1 mouse; plasma; intraperitoneal; 30 mg/kg): 19.8 min
COC1=CC(c2ccc[nH]2)=N/C1=C\c1cc(Cc2ccc(OC(F)(F)F)cc2)c(C)[nH]1.Cl — Tmax (male CD-1 mouse; liver; oral; 40 mg/kg; single dose): 1440 min
Cc1ccc(OCC(=O)N[C@@H](Cc2c[nH]c3ccccc23)C(=O)OC(C)C)cc1 — Tmax (male Sprague-Dawley mouse; plasma; oral; 20 mg/kg): 72 min
Cc1nc2ccc(OCc3ccc(C(F)(F)F)cc3)cc2[nH]1 — Tmax (male BALB/c mouse; plasma; oral; 10 mg/kg): 15 min
OCc1ccc(-c2nn(Cc3ccccc3)c3ccccc23)o1 — Tmax (male CD-1 mouse; plasma; intraperitoneal; 30 mg/kg): 15 min
Cc1[nH]c(C)c(S(=O)(=O)Nc2ccc(C(F)(F)F)c(Cl)c2)c1C(=O)N1CCC(F)(F)C1 — Tmax (male CD-1 mouse; plasma; intraperitoneal; 40 mg/kg): 60 min
COC1=CC(c2ccc[nH]2)=N/C1=C\c1[nH]c(Cc2ccc(OC(F)(F)F)cc2)cc1Cc1ccc(OC(F)(F)F)cc1 — Tmax (male CD-1 mouse; plasma; oral; 40 mg/kg; single dose): 240 min
FC(F)(F)CN1CC(n2cc(Oc3ccn4nc(Cl)cc4n3)cn2)C1 — Tmax (FVB mouse; blood; oral; single dose): 30 min
